Measured values as given in ChEMBL document CHEMBL4346661, “Design, synthesis and evaluation of novel diaryl-1,5-diazoles derivatives bearing morpholine as potent dual COX-2/5-LOX inhibitors and antitumor agents” (Eur J Med Chem, 2019).
Calls of active or inactive are those of the source. The rule behind the calls is not given here.

Legend:
MCF7 = assay: Antiproliferative activity against human MCF7 cells incubated for 48 hrs by MTT assay; assay type: functional, cell-based; conditions: MCF7, 48 h
Procedure, shortened: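 MTT assay on F10 (murine melanoma), HeLa, A549, MCF-7 and 293T (human renal epithelium) cells. IC50 given as mean ± SD of three independent experiments.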

[1] = biological target: T1, Prostaglandin G/H synthase 2 (Homo sapiens, UniProt P35354); assay: Inhibition of COX2 (unknown origin) using arachidonic acid as substrate incubated for 10 mins by Ellman's reagent based COX-1/COX-2 ELISA assay
T1 sequence (P35354 whole entry): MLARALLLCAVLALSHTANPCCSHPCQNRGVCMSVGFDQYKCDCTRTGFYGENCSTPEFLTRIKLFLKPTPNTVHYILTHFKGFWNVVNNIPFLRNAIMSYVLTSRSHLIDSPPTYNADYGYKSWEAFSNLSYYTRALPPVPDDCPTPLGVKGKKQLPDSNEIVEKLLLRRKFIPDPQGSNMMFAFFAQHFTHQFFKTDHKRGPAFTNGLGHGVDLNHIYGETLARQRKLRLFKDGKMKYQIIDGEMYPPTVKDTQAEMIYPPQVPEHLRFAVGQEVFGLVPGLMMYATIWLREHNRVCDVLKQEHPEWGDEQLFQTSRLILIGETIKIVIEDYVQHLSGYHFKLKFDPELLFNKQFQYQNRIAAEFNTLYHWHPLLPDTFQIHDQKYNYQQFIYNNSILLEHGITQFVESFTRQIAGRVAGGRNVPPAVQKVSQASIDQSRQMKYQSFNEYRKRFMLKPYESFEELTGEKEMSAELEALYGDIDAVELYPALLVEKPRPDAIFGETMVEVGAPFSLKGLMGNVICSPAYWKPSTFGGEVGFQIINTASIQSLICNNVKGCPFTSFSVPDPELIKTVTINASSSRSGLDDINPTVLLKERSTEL

B16-F10 [2] = assay: Induction of apoptosis in mouse B16F10 cells assessed as late apoptosis cells at 3.125 uM incubated for 48 hrs by Annexin-V-FITC/propidium iodide staining-based flow cytometric analysis (reference value: 2.88%); assay type: functional
Procedure, shortened: (§1)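 F10 cells were exposed to 0, 3.125, 6.25, 12.5 or 25 µM for 48 h. Cells were stained with Annexin V/PI and read by flow cytometry. Data are mean ± SD of three independent experiments.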

B16-F10 [3] = assay: Induction of apoptosis in mouse B16F10 cells assessed as late apoptosis cells at 6.25 uM incubated for 48 hrs by Annexin-V-FITC/propidium iodide staining-based flow cytometric analysis (reference value: 2.88%); assay type: functional; procedure, shortened: as §1
B16-F10 [4] = assay: Induction of apoptosis in mouse B16F10 cells assessed as viable cells at 12.5 uM incubated for 48 hrs by Annexin-V-FITC/propidium iodide staining-based flow cytometric analysis (reference value: 94%); assay type: functional; conditions: B16-F10, 48 h, read-out: Activity; procedure, shortened: as §1
B16-F10 [5] = assay: Induction of apoptosis in mouse B16F10 cells assessed as early apoptosis cells at 12.5 uM incubated for 48 hrs by Annexin-V-FITC/propidium iodide staining-based flow cytometric analysis (reference value: 2.93%); assay type: functional; procedure, shortened: as §1
B16-F10 [6] = assay: Induction of apoptosis in mouse B16F10 cells assessed as necrosis cells at 12.5 uM incubated for 48 hrs by Annexin-V-FITC/propidium iodide staining-based flow cytometric analysis (reference value: 0.186%); assay type: functional; procedure, shortened: as §1
B16-F10 [7] = assay: Induction of apoptosis in mouse B16F10 cells assessed as late apoptosis cells at 25 uM incubated for 48 hrs by Annexin-V-FITC/propidium iodide staining-based flow cytometric analysis (reference value: 2.88%); assay type: functional; procedure, shortened: as §1
B16-F10 [8] = assay: Induction of apoptosis in mouse B16F10 cells assessed as necrosis cells at 6.25 uM incubated for 48 hrs in presence of apoptosis inhibitor z-VAD-fmk by Annexin-V-FITC/propidium iodide staining-based flow cytometric analysis (reference value: 0.558%); assay type: functional
B16-F10 [9] = assay: Induction of apoptosis in mouse B16F10 cells assessed as viable cells at 12.5 uM incubated for 48 hrs in presence of apoptosis inhibitor z-VAD-fmk by Annexin-V-FITC/propidium iodide staining-based flow cytometric analysis (reference value: 92.5%); assay type: functional; conditions: B16-F10, 48 h, read-out: Activity
B16-F10 [10] = assay: Induction of apoptosis in mouse B16F10 cells assessed as late apoptosis cells at 12.5 uM incubated for 48 hrs in presence of apoptosis inhibitor z-VAD-fmk by Annexin-V-FITC/propidium iodide staining-based flow cytometric analysis (reference value: 3.13%); assay type: functional
B16-F10 [11] = assay: Induction of apoptosis in mouse B16F10 cells assessed as necrosis cells at 12.5 uM incubated for 48 hrs in presence of apoptosis inhibitor z-VAD-fmk by Annexin-V-FITC/propidium iodide staining-based flow cytometric analysis (reference value: 0.558%); assay type: functional
B16-F10 [12] = assay: Induction of apoptosis in mouse B16F10 cells assessed as early apoptosis cells at 25 uM incubated for 48 hrs in presence of apoptosis inhibitor z-VAD-fmk by Annexin-V-FITC/propidium iodide staining-based flow cytometric analysis (reference value: 3.83%); assay type: functional
B16-F10 [13] = assay: Induction of cell cycle arrest in mouse B16F10 cells assessed as cell accumulation at S phase at 12.5 uM incubated for 48 hrs by propidium iodide staining-based flow cytometric analysis (reference value: 14.16%); assay type: functional
B16-F10 [14] = assay: Induction of cell cycle arrest in mouse B16F10 cells assessed as cell accumulation at G1 phase at 25 uM incubated for 48 hrs by propidium iodide staining-based flow cytometric analysis (reference value: 59.73%); assay type: functional
B16-F10 [15] = assay: Induction of cell cycle arrest in mouse B16F10 cells assessed as cell accumulation at G2 phase at 25 uM incubated for 48 hrs by propidium iodide staining-based flow cytometric analysis (reference value: 22.43%); assay type: functional
B16-F10 [16] = assay: Inhibition of LPS-induced PGE2 production in mouse B16F10 cells at 6.25 uM incubated for 24 hrs by enzyme immunoassay; assay type: functional, cell-based
Procedure, shortened: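 F10 cells treated for 24 h alongside LPS (1 µg/ml), test agent at 6.25 µM. Supernatant collected by centrifugation and PGE2 measured with a PGE2 enzyme immunoassay (ELISA) kit. Mean ± SD of three independent experiments.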

B16-F10 [17] = assay: Antitumor activity against mouse B16F10 cells implanted in nude mouse assessed as reduction in tumor size at 20 mg/kg, ip administered once per 2 days for 14 days by caliper method; assay type: functional
Procedure, shortened: (§2)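 Nude mice were given 5×10^6 F10 cells subcutaneously in the right flank. At about 100 mm3, 24 mice were randomized into four groups of vehicle or compound. Dosing was intraperitoneal every two days for two weeks. Tumor volume was recorded every other day. Tumors were excised and weighed after the last treatment, and body weight was monitored.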

[18] = Toxicity in mouse B16F10 cells implanted in nude mouse assessed as change in body weight at 20 to 40 mg/kg, ip administered once per 2 days for 14 days; assay type: organism-based; conditions: in vivo
Procedure, shortened: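 Nude mice carried subcutaneous right-flank xenografts of 5×10^6 F10 cells. At about 100 mm3 tumor size they were randomized into groups of six (twenty-four mice, four groups): vehicle or 20 or 40 mg/kg, given intraperitoneally once every two days for two weeks. Body weight was tracked during treatment.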

B16-F10 [19] = assay: Antitumor activity against mouse B16F10 cells implanted in nude mouse assessed as decrease in tumor weight at 20 mg/kg, ip administered once per 2 days for 14 days by caliper method relative to control; assay type: functional, organism-based; procedure, shortened: as §2

Compound: NS(=O)(=O)c1ccc(-n2nc(C(=O)NCCCN3CCOCC3)cc2-c2ccc(C(F)(F)F)cc2)cc1
- IC50 (MCF7): 7.65 µM
- IC50 [1]: 0.17 µM
- Activity (B16-F10 [2]): 4.9%
- Activity (B16-F10 [3]): 7.9%
- viability at 12.5 µM (B16-F10 [4]): 73.7%
- Activity (B16-F10 [5]): 20.5%
- Activity (B16-F10 [6]): 0.685%
- Activity (B16-F10 [7]): 6.11%
- Activity (B16-F10 [8]): 0.155%
- viability at 12.5 µM (B16-F10 [9]): 84%
- Activity (B16-F10 [10]): 9.78%
- Activity (B16-F10 [11]): 0.105%
- Activity (B16-F10 [12]): 11.3%
- Activity (B16-F10 [13]): 15.42%
- Activity (B16-F10 [14]): 50.93%
- Activity (B16-F10 [15]): 33.6%
- inhibition (B16-F10 [16]): Active
- Activity (B16-F10 [17]): 1076.58 mm3
- Activity [18]: Non-Toxic
- Activity (B16-F10 [19]): Active
